In ChEMBL document CHEMBL1131640, “L-carnitine esters as "soft", broad-spectrum antimicrobial amphiphiles” (J Med Chem, 1998):

Key:
Type in all cases: functional
[1] = tested on: Escherichia coli; assay: Minimal inhibitory concentration against Escherichia coli
In short: (§1)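 Microtiter broth dilution MIC assay. Strains: S. aureus, S. faecalis, E. coli, P. vulgaris and C. albicans were wild-type clinical isolates; S. cerevisiae ATCC 7752, A. fumigatus ATCC 28212, A. niger ATCC 16404 and M. mucedo ATCC 7941.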

[2] = tested on: Enterococcus faecalis; assay: Minimal inhibitory concentration against Streptococcus faecalis; in short: as §1
[3] = tested on: Proteus vulgaris; assay: Minimal inhibitory concentration against Proteus vulgaris; in short: as §1
[4] = tested on: Staphylococcus aureus; assay: Minimal inhibitory concentration against Staphylococcus aureus; in short: as §1
[5] = tested on: Mucor mucedo; assay: Minimal inhibitory concentration against Mucor mucedo; in short: as §1
[6] = tested on: Aspergillus fumigatus; assay: Minimal inhibitory concentration against Aspergillus fumigatus; in short: as §1
[7] = tested on: Saccharomyces cerevisiae; assay: Minimal inhibitory concentration against Saccharomyces cerevisiae; in short: as §1
[8] = tested on: Candida albicans; assay: Minimal inhibitory concentration against Candida albicans; in short: as §1
[9] = tested on: Aspergillus niger; assay: Minimal inhibitory concentration against Aspergillus niger; in short: as §1

MIC [1] [µg/mL] | MIC [2] [µg/mL] | MIC [3] [µg/mL] | MIC [4] [µg/mL] | MIC [5] [µg/mL] | MIC [6] [µg/mL] | MIC [7] [µg/mL] | MIC [8] [µg/mL] | MIC [9] [µg/mL] | Compound
25 | 1.56 | > 100 | 3.12 |  |  |  |  |  | CCCCCCCCCCCOC(=O)C[C@H](C[N+](C)(C)C)OC(=O)CCC(C)C.[Cl-]
50 | 3.12 | 100 | 6.25 | 25 | 12.5 | 3.12 | 3.12 | 12.5 | CCCCCCCCCCCOC(=O)C[C@H](C[N+](C)(C)C)OC(=O)CCCBr.[Cl-]
25 | 3.12 | 100 | 6.25 |  |  |  |  |  | CCCCCCCCCCCCOC(=O)C[C@H](C[N+](C)(C)C)OC(=O)C(C)C.[Cl-]
> 100 | 50 | > 100 | 50 | > 100 | > 100 | > 100 | > 100 | > 100 | CCCCCCCCOC(=O)C[C@H](C[N+](C)(C)C)OC(=O)CC(C)C.[Cl-]
100 | 6.25 | 100 | 12.5 | 50 | 25 | > 100 | 6.25 | 50 | CC(C)CC(=O)O[C@H](CC(=O)OCCCCCCCCCCCBr)C[N+](C)(C)C.[Cl-]
> 100 | > 100 | > 100 | > 100 | > 100 | > 100 | > 100 | > 100 | > 100 | CCCCCCCCCCCC(=O)O[C@H](CC(=O)OCCC(F)(F)C(F)(F)C(F)(F)C(F)(F)C(F)(F)C(F)(F)F)C[N+](C)(C)C.[Cl-]
> 100 | > 100 | > 100 | > 100 | > 100 | > 100 | > 100 | > 100 | > 100 | CCCCCCCCCCC(=O)O[C@H](CC(=O)OCCC(F)(F)C(F)(F)C(F)(F)C(F)(F)C(F)(F)C(F)(F)C(F)(F)C(F)(F)F)C[N+](C)(C)C.[Cl-]
> 100 | 6.25 | 100 | 12.5 | 50 | 100 | 25 | 12.5 | 50 | CC(C)CC(=O)O[C@H](CC(=O)OCCCCCCC(F)(F)C(F)(F)C(F)(F)C(F)(F)F)C[N+](C)(C)C.[Cl-]
100 | 1.56 | 100 | 3.12 |  |  |  |  |  | CCCCCCCCCCCCCOC(=O)C[C@H](C[N+](C)(C)C)OC(=O)CC(C)C.[Cl-]
50 | 6.25 | > 100 | 12.5 | 100 | 50 | 3.12 | 3.12 | 25 | CCCCCCCCCCOC(=O)C[C@H](C[N+](C)(C)C)OC(=O)CC(C)C.[Cl-]
100 | 3.12 | > 100 | 12.5 | 100 | > 100 | 12.5 | 25 | 50 | CCCCCC(CCCCC)OC(=O)C[C@H](C[N+](C)(C)C)OC(=O)CC(C)C.[Cl-]
> 100 |  | > 100 | 12.5 | 50 | 25 | 12.5 | 12.5 | 12.5 | CCCCCCCCCCC(=O)O[C@H](CC(=O)OCCCCCCC(F)(F)C(F)(F)C(F)(F)C(F)(F)F)C[N+](C)(C)C.[Cl-]
25 | 3.12 | 50 | 3.12 | 25 | 12.5 | 3.12 | 3.12 | 6.25 | CCCCCCCCOC(=O)C[C@H](C[N+](C)(C)C)OC(=O)CCCCCCCC.[Cl-]
> 100 | 3.12 | > 100 | 6.25 |  |  | 3.12 |  |  | CCCCCCCCCCCCCCCCOC(=O)C[C@H](C[N+](C)(C)C)OC(=O)CC(C)C.[Cl-]
> 100 | 25 | > 100 | 50 | 50 | > 100 | 25 | 25 | 100 | CCCCCCCCCCCCCOC(=O)C[C@H](C[N+](C)(C)C)OC(=O)CCCCCCCCCC.[Cl-]
> 100 | 6.25 | > 100 | 12.5 | 50 | 100 | 12.5 | 12.5 | 25 | CCCCCCCCCCCCCOC(=O)C[C@H](C[N+](C)(C)C)OC(=O)CCCCCCCC.[Cl-]
100 | 3.12 | > 100 | 3.12 |  |  | 1.56 |  |  | CCCCCCCCCCCCOC(=O)C[C@H](C[N+](C)(C)C)OC(=O)CC(C)C.[Cl-]
